Columns and labels:
[1] = test system: UO-31; assay: Cytotoxicity against human UO31 cells assessed as cell growth at 10^-5 M after 48 hrs by SRB assay; assay type: functional; conditions: UO-31, 48 h, read-out: Activity
Procedure, shortened: (§1)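 NCI primary single-dose screen at 10^-5 M. Cells grown in RPMI 1640 with 5% FBS and 2 mM L-glutamine, given 24 h before drug addition, then 48 h exposure at 37 °C, 5% CO2. Cells TCA-fixed, stained with SRB, read at 515 nm. Reported as percent growth of treated cells relative to untreated controls.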

[2] = test system: HCT-15; assay: Cytotoxicity against human HCT15 cells assessed as cell growth at 10^-5 M after 48 hrs by SRB assay; assay type: functional; conditions: HCT-15, 48 h, read-out: Activity
Procedure, shortened: (§2)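 NCI 60 single-dose screen at 10^-5 M. Cells in RPMI 1640 with 5% FBS and 2 mM L-glutamine, preincubated 24 h at 37 °C/5% CO2. Drug from DMSO stock, then 48 h exposure. TCA fixation, SRB staining, absorbance at 515 nm. Result given as percent growth of treated cells relative to untreated control.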

[3] = Cytotoxicity against human NCI-ADR-RES cells assessed as cell growth at 10^-5 M after 48 hrs by SRB assay; assay type: functional; conditions: read-out: Activity
Procedure, shortened: (§3)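 NCI 60-panel single-dose primary screen at 10^-5 M. Cells are grown in RPMI 1640 with 5% FBS and 2 mM L-glutamine and preincubated 24 h at 37 °C. Drug exposure is 48 h. Cells are TCA-fixed, stained with SRB and absorbance is read at 515 nm. Results are reported as percent growth of treated cells versus untreated controls, corrected using time-zero plates.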

[4] = test system: 786-0; assay: Cytotoxicity against human 786-0 cells assessed as cell growth at 10^-5 M after 48 hrs by SRB assay; assay type: functional; conditions: 786-0, 48 h, read-out: Activity; procedure, shortened: as §2
[5] = test system: MOLT-4; assay: Cytotoxicity against human MOLT4 cells assessed as cell growth at 10^-5 M after 48 hrs by SRB assay; assay type: functional; conditions: MOLT-4, 48 h, read-out: Activity; procedure, shortened: as §3
[6] = test system: SN12C; assay: Cytotoxicity against human SN12C cells assessed as cell growth at 10^-5 M after 48 hrs by SRB assay; assay type: functional; conditions: read-out: Activity; procedure, shortened: as §3
[7] = test system: HOP-62; assay: Cytotoxicity against human HOP62 cells assessed as cell growth at 10^-5 M after 48 hrs by SRB assay; assay type: functional; conditions: HOP-62, 48 h, read-out: Activity; procedure, shortened: as §2
[8] = biological target: Epidermal growth factor receptor (Homo sapiens, UniProt P00533); conditions: at 10 µM;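 further: EGFR tyrosine kinase activity on a poly(Glu,Tyr) substrate, read out by Kinase-Glo Plus luminescence after a 40 min reaction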
Chain of Epidermal growth factor receptor (P00533 whole entry): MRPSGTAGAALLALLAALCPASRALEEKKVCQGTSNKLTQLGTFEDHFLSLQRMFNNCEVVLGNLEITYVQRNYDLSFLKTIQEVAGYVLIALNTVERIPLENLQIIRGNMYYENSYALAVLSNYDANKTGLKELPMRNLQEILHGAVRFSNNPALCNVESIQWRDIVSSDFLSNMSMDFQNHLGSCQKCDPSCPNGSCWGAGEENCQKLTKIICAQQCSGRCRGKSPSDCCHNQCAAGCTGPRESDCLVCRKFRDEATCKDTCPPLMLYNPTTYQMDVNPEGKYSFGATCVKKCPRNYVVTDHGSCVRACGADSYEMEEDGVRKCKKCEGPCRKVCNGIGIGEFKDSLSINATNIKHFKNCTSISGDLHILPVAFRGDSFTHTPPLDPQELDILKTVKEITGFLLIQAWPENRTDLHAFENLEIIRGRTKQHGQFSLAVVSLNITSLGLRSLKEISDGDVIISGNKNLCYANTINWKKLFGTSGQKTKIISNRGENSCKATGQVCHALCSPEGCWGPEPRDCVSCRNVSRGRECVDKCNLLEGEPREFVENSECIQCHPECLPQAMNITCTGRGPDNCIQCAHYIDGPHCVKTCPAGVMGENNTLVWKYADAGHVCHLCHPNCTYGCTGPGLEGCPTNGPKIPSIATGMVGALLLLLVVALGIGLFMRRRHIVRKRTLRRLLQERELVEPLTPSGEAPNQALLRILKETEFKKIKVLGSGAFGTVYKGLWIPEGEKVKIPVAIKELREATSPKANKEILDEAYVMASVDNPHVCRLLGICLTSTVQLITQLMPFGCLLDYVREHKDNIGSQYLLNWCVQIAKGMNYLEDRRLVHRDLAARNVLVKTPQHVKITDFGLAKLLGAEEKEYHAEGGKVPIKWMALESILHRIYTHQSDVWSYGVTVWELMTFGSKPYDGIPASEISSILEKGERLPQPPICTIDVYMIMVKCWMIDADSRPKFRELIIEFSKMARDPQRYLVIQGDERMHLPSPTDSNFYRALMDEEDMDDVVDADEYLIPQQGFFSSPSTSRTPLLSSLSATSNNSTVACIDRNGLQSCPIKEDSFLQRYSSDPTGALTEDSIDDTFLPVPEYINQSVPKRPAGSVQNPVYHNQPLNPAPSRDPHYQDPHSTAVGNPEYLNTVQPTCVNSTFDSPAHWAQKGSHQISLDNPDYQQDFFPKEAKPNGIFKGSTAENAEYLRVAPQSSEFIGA

[9] = test system: SNB-75; assay: Cytotoxicity against human SNB75 cells assessed as cell growth at 10^-5 M after 48 hrs by SRB assay; assay type: functional; conditions: SNB-75, 48 h, read-out: Activity; procedure, shortened: as §3
[10] = test system: OVCAR-4; assay: Cytotoxicity against human OVCAR4 cells assessed as cell growth at 10^-5 M after 48 hrs by SRB assay; assay type: functional; conditions: OVCAR-4, 48 h, read-out: Activity; procedure, shortened: as §3
[11] = test system: T47D; assay: Cytotoxicity against human T47D cells assessed as cell growth at 10^-5 M after 48 hrs by SRB assay; assay type: functional; conditions: read-out: Activity; procedure, shortened: as §1
[12] = test system: ACHN; assay: Cytotoxicity against human ACHN cells assessed as cell growth at 10^-5 M after 48 hrs by SRB assay; assay type: functional; conditions: read-out: Activity; procedure, shortened: as §2
[13] = test system: OVCAR-3; assay: Cytotoxicity against human OVCAR3 cells assessed as cell growth at 10^-5 M after 48 hrs by SRB assay; assay type: functional; conditions: OVCAR-3, 48 h, read-out: Activity; procedure, shortened: as §3
[14] = test system: KM12; assay: Cytotoxicity against human KM12 cells assessed as cell growth at 10^-5 M after 48 hrs by SRB assay; assay type: functional; conditions: KM12, 48 h, read-out: Activity; procedure, shortened: as §2
[15] = test system: CCRF-CEM; assay: Cytotoxicity against human CCRF-CEM cells assessed as cell growth at 10^-5 M after 48 hrs by SRB assay; assay type: functional; conditions: read-out: Activity; procedure, shortened: as §2
[16] = test system: SF-268; assay: Cytotoxicity against human SF268 cells assessed as cell growth at 10^-5 M after 48 hrs by SRB assay; assay type: functional; conditions: SF-268, 48 h, read-out: Activity; procedure, shortened: as §3
[17] = test system: CAKI-1; assay: Cytotoxicity against human Caki1 cells assessed as cell growth at 10^-5 M after 48 hrs by SRB assay; assay type: functional; conditions: CAKI-1, 48 h, read-out: Activity; procedure, shortened: as §2
[18] = test system: MDA-MB-231; assay: Cytotoxicity against human MDA-MB-231 cells assessed as cell growth at 10^-5 M after 48 hrs by SRB assay; assay type: functional; conditions: MDA-MB-231, 48 h, read-out: Activity; procedure, shortened: as §2
[19] = test system: LOX IMVI; assay: Cytotoxicity against human LOXIMVI cells assessed as cell growth at 10^-5 M after 48 hrs by SRB assay; assay type: functional; conditions: read-out: Activity; procedure, shortened: as §2
[20] = test system: SK-OV-3; assay: Cytotoxicity against human SKOV3 cells assessed as cell growth at 10^-5 M after 48 hrs by SRB assay; assay type: functional; conditions: SK-OV-3, 48 h, read-out: Activity; procedure, shortened: as §3
[21] = test system: HL-60(TB); assay: Cytotoxicity against human HL-60(TB) cells assessed as cell growth at 10^-5 M after 48 hrs by SRB assay; assay type: functional; conditions: HL-60, 48 h, read-out: Activity
Procedure, shortened: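 NCI 60-panel single-dose screen. Cells were grown in RPMI 1640 with 5% FBS and 2 mM L-glutamine, preincubated 24 h, then exposed to compound at 10^-5 M (from DMSO stock) for 48 h at 37 °C, 5% CO2. Settled suspension cells were TCA-fixed and SRB-stained, with absorbance read at 515 nm. The value is percent growth of treated versus untreated control cells.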

[22] = test system: SF-539; assay: Cytotoxicity against human SF539 cells assessed as cell growth at 10^-5 M after 48 hrs by SRB assay; assay type: functional; conditions: SF-539, 48 h, read-out: Activity; procedure, shortened: as §3
[23] = test system: HT-29; assay: Cytotoxicity against human HT-29 cells assessed as cell growth at 10^-5 M after 48 hrs by SRB assay; assay type: functional; conditions: HT-29, 48 h, read-out: Activity; procedure, shortened: as §2
[24] = test system: NCI-H460; assay: Cytotoxicity against human NCI-H460 cells assessed as cell growth at 10^-5 M after 48 hrs by SRB assay; assay type: functional; conditions: NCI-H460, 48 h, read-out: Activity; procedure, shortened: as §3
[25] = test system: Malme-3M; assay: Cytotoxicity against human MALME-3M cells assessed as cell growth at 10^-5 M after 48 hrs by SRB assay; assay type: functional; conditions: read-out: Activity; procedure, shortened: as §2
[26] = test system: COLO 205; assay: Cytotoxicity against human COLO205 cells assessed as cell growth at 10^-5 M after 48 hrs by SRB assay; assay type: functional; conditions: COLO 205, 48 h, read-out: Activity; procedure, shortened: as §2
[27] = test system: MDA-MB-468; assay: Cytotoxicity against human MDA-MB-468 cells assessed as cell growth at 10^-5 M after 48 hrs by SRB assay; assay type: functional; conditions: MDA-MB-468, 48 h, read-out: Activity; procedure, shortened: as §3
[28] = test system: SW-620; assay: Cytotoxicity against human SW620 cells assessed as cell growth at 10^-5 M after 48 hrs by SRB assay; assay type: functional; conditions: SW-620, 48 h, read-out: Activity; procedure, shortened: as §1
[29] = test system: K562; assay: Cytotoxicity against human K562 cells assessed as cell growth at 10^-5 M after 48 hrs by SRB assay; assay type: functional; conditions: K562, 48 h, read-out: Activity; procedure, shortened: as §2
[30] = test system: A498; assay: Cytotoxicity against human A498 cells assessed as cell growth at 10^-5 M after 48 hrs by SRB assay; assay type: functional; conditions: A498, 48 h, read-out: Activity; procedure, shortened: as §2
[31] = Cytotoxicity against human EKVX cells assessed as cell growth at 10^-5 M after 48 hrs by SRB assay; assay type: functional; conditions: read-out: Activity; procedure, shortened: as §2

SMILES	growth at 10 µM [1]	growth at 10 µM [2]	growth at 10 µM [3]	growth at 10 µM [4]	growth at 10 µM [5]	growth at 10 µM [6]	growth at 10 µM [7]	inhibition [8]	growth at 10 µM [9]	growth at 10 µM [10]	growth at 10 µM [11]	growth at 10 µM [12]	growth at 10 µM [13]	growth at 10 µM [14]	growth at 10 µM [15]	growth at 10 µM [16]	growth at 10 µM [17]	growth at 10 µM [18]	growth at 10 µM [19]	growth at 10 µM [20]	other results
NC(=O)Nc1ccc2ncnc(Nc3ccc(Cl)cc3)c2c1	58%	93.1%	88.7%	85.9%	71.2%	81.9%	86.2%	100%	95%	91.9%	61.6%	47.4%	74.2%	98.5%	96%	79.7%	40.1%	89.3%	95.5%	30.2%	growth at 10 µM [21]: 99.9%; growth at 10 µM [22]: 95.7%; growth at 10 µM [23]: 91.6%; growth at 10 µM [24]: 88%; growth at 10 µM [25]: 117%; growth at 10 µM [26]: 101%; growth at 10 µM [27]: -7.15%; growth at 10 µM [28]: 99.1%; growth at 10 µM [29]: 71.4%; growth at 10 µM [30]: 43.4%; growth at 10 µM [31]: 22.4%
CCOC(=O)/C(C#N)=C\Nc1ccc2ncnc(Nc3ccc(Cl)cc3Cl)c2c1	42%	92.7%	85.4%	82.6%	58.8%	89.5%	101%	92%	91.3%	95.1%	58.6%	62.9%	67.6%	79.1%	70.9%	73%	39%	85.2%	87.5%	97%	growth at 10 µM [21]: 108%; growth at 10 µM [22]: 92.7%; growth at 10 µM [23]: 79.4%; growth at 10 µM [24]: 84.8%; growth at 10 µM [25]: 140%; growth at 10 µM [26]: 108%; growth at 10 µM [27]: 56.4%; growth at 10 µM [28]: 100%; growth at 10 µM [29]: 59.7%; growth at 10 µM [30]: 48.7%; growth at 10 µM [31]: 41.7%
NC(=O)Nc1ccc2ncnc(Nc3cccc(O)c3)c2c1	80.1%	108%	96.8%	92.6%	98.8%	94.9%	92.8%	100%	102%	112%	76.6%	103%	82.8%	96.1%	108%	85.4%	84.8%	104%	101%	87.5%	growth at 10 µM [21]: 105%; growth at 10 µM [22]: 109%; growth at 10 µM [23]: 106%; growth at 10 µM [24]: 108%; growth at 10 µM [25]: 121%; growth at 10 µM [26]: 94.7%; growth at 10 µM [27]: 67.9%; growth at 10 µM [28]: 99.1%; growth at 10 µM [29]: 103%; growth at 10 µM [30]: 77.4%; growth at 10 µM [31]: 82.6%

Source: ChEMBL document CHEMBL2346534, “Design, synthesis and in vitro anti-proliferative activity of 4,6-quinazolinediamines as potent EGFR-TK inhibitors” (Eur J Med Chem, 2013)
